Screening data: PubChem BioAssay, several laboratories
UCH37 DUB inh: human UCH37 deubiquitinating enzyme inhibition | inhibition, % (concentration not given with the values) | purified proteasome/UCH37, Ub-AMC cleavage fluorescence | Q9Y5K5 | actives 0.33% (n = 330,000);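 active means mean inhibition over replicate wells above about 20%, limit read from the data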;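 further: 0% = compound-free wells with enzyme and 100% = wells lacking proteasome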
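system = Proteasome-associated human UCH37 deubiquitinase | amount = 0.15 nM proteasome as dispensed | medium = pH 7.4 Tris-HCl (50 mM) with ovalbumin, ATP-MgCl2, DTT | incubation = 30 min preincubation with enzyme, 25 min cleavage at room temperature | detection = AMC fluorescence 355/460 nm | read-out basis = percent inhibition | controls = no-proteasome and no-compound wells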
pPAFAH inh: pPAFAH (human) enzyme inhibition; inhibition, % at 3.39 µM; actives 1.5% (n = 330,000); recombinant pPAFAH, FP-rhodamine probe fluorescence polarization; Q13093;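 active means inhibition above the mean inhibition across the screen plus 3 SD, cut at about 25% in these data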;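 further: inhibitors block binding of the rhodamine activity-based probe so polarization drops; 0% = enzyme with DMSO and 100% = wells lacking pPAFAH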
Target sequence (Q13093 whole entry, looked up): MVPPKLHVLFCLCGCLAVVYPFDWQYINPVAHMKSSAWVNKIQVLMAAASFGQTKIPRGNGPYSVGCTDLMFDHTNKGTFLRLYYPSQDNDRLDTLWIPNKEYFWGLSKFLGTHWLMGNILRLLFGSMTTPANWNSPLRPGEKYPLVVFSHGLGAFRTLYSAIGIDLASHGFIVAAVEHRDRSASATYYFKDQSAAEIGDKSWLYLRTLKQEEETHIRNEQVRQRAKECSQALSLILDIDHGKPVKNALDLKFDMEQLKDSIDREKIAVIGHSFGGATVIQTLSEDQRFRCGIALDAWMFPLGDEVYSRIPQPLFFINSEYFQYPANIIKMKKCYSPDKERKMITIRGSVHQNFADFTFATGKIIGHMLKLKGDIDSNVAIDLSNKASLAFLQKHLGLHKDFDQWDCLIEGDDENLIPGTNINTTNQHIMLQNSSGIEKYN
PAFAH1B2 FP inh: inhibitors of human PAFAH1B2; AID 492953; P68402; recombinant PAFAH1B2, FP-rhodamine activity probe, fluorescence polarization; actives 1.2% (n = 340,000); inhibition, % at 3.39 µM;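 active means inhibition above the mean of all tested compounds plus 3 SD, cut at about 24% in these data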;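 further: 0% = enzyme with DMSO and 100% = wells lacking PAFAH1B2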
GRIN3A LBD mod: NR3A (human) ligand-binding domain modulation. NR3A LBD differential scanning fluorimetry, Tm shift; 0% = protein alone, 100% = glycine-bound protein. Tm shift relative to glycine control, % at 25 µM. actives 2.5% (n = 340,000);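 active means melting temperature shift of at least 10% of the positive control shift, at one fixed dose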
PAFAH2 inh: inhibitors of human PAFAH2 | Q99487 | recombinant PAFAH2, FP-rhodamine activity probe, fluorescence polarization | inhibition, % at 3.39 µM | actives 0.99% (n = 340,000);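 active means inhibition above the mean over all tested compounds plus 3 SD, cut at about 30% in these data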;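 further: inhibitors block probe labeling of enzyme so polarization drops; 0% = enzyme with DMSO and 100% = wells lacking PAFAH2 protein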
PAFAH1B3 inh: blocks human PAF acetylhydrolase 1B catalytic subunit 3; actives 0.28% (n = 340,000); inhibition, % at 3.39 µM; recombinant PAFAH1B3, FP-rhodamine probe, fluorescence polarization; AID 492972; Q15102;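 active means inhibition above the screen-wide average of all tested compounds plus 3 SD, cut at about 25% in these data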;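 further: 0% = enzyme with DMSO only and 100% = wells lacking PAFAH1B3 protein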
Target sequence (Q15102 whole entry, looked up): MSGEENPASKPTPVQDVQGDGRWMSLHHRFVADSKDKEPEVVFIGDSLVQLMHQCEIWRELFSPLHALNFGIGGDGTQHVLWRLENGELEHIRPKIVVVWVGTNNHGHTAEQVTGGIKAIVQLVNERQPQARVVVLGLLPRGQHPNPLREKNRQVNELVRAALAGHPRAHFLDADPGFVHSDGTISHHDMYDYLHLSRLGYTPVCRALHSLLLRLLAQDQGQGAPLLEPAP
Active calls of the source: *; . = not tested or not shown. This is a sample that favours compounds with a hit; in the whole collection about 4.8% have one here.

SMILES | UCH37 DUB inh | pPAFAH inh | PAFAH1B2 FP inh | GRIN3A LBD mod | PAFAH2 inh | PAFAH1B3 inh
O=C(O)c1ccc(C=NNc2ccc(S(=O)(=O)N3CCCC3)cc2[N+](=O)[O-])cc1 | 14 | . | . | . | . | .
CCOc1ccc(N(C)c2ccc(/C=C3/SC(=S)NC3=O)cc2)cc1 | . | 6 | -4 | -1 | -14 | 3
C=CCn1c(SCc2nc3c(c(=O)[nH]c(=O)n3CCCC)n2CCC)nnc1-c1ccccc1 | 29* | 1 | 1 | -1 | 0 | 7
Cc1ccc(C)c(Nc2nc(-c3cccnc3)cs2)c1 | 1 | 6 | 7 | 20* | 11 | 0
O=C(CON=Cc1ccc(OC(F)F)cc1)NCc1cccs1 | 4 | . | . | . | . | .
C/C=C/C(=O)OCC(=O)Nc1cccc(S(=O)(=O)NC2=NCCCCC2)c1 | -2 | 3 | 4 | -1 | 14 | 12
CC(=NN=Cc1ccccc1O)c1ccccc1O | 4 | . | . | . | . | .
Cc1[nH]c2ccccc2c1C(=O)COC(=O)c1c(-c2ccccc2Cl)noc1C | 4 | -2 | 1 | 24* | -7 | 0
O=C(COC(=O)c1cc([N+](=O)[O-])ccc1N1CCOCC1)NCCc1ccccc1 | 4 | 2 | 2 | 16* | -1 | 17
CC(=NN1CCN(c2ccccc2)CC1)c1cccc([N+](=O)[O-])c1 | 1 | . | . | . | . | .
O=C(Nc1ccccc1Cl)Oc1ccc(-c2ccccc2)cc1 | 6 | 6 | 60* | -37 | -1 | 7
O=S(=O)(Nc1ccc(O)c(Sc2nc3ccccc3s2)c1)c1cccc2ccccc12 | 2 | 9 | 1 | 15* | -9 | -9
COc1ccc2c(C=NNS(=O)(=O)c3ccc(C)cc3)c[nH]c2c1 | 0 | . | . | . | . | .
O=C(O)c1ccc(NN=CC2=Cc3ccccc3OC2)cc1 | 8 | . | . | . | . | .
O=C(Cn1c(=O)c2cccn2c2ccc(F)cc21)NCCCN1CCN(c2ccccc2F)CC1 | 5 | 1 | 1 | 13* | 6 | 2
O=[N+]([O-])c1ccc(Cl)c(S(=O)(=O)Nc2ccc(-c3ccc(N4CCCC4)nn3)cc2)c1 | 6 | 18 | 1 | 4 | 15 | 8
COc1cc(C=NNC(=O)Cc2csc(N3CCOCC3)n2)cc(OC)c1O | -27 | . | . | . | . | .
Cc1cc(C)cc(NS(=O)(=O)c2ccc3[nH]cc(C(=O)N4CCc5ccccc54)c(=O)c3c2)c1 | 6 | 21 | -5 | 13* | -5 | -6
CSc1ccc(NN=C(C#N)S(=O)(=O)C(C)(C)C)cc1 | 11 | . | . | . | . | .
CC(=O)c1sc(N/N=C/c2cccc(O)c2)nc1C | . | 7 | 2 | 14* | 4 | 6
COc1ccc(C(=O)NC(=S)N2CC(C)OC(C)C2)cc1OC (stereo not given) | 3 | 4 | -1 | 12* | -3 | 4
Clc1ccc(Nc2ccc(-n3ccnc3)nn2)cc1Cl | 3 | 5 | -5 | 19* | 5 | 9
Oc1ccc(Cl)cc1C=Nc1nccs1 | 5 | . | . | . | . | .
Cc1ccc(F)cc1CNC(=O)C1CCC(=O)N(CCCN2CCCC2=O)C1 (stereo not given) | 2 | 1 | 0 | 13* | -5 | 5
Cc1cc(C(=O)NN=Cc2ccc(Br)o2)n[nH]1 | 4 | . | . | . | . | .
SMILES | UCH37 DUB inh | pPAFAH inh | PAFAH1B2 FP inh | GRIN3A LBD mod | PAFAH2 inh | PAFAH1B3 inh
Cc1nc2c(nc1C)C(=O)c1ccccc1C2=O | . | . | 4 | 0 | 4 | 8
O=C(COC(=O)C1CC2C=CC1C2)NCc1ccc(F)cc1 (stereo not given) | 1 | 10 | 3 | 1 | 22 | 2
COc1cccc(C=NNC(=O)C(=O)NN=Cc2cccc(OC)c2OC)c1OC | -29 | . | . | . | . | .
CCc1ccc(Nc2n[n+](-c3ccccc3)c(-c3ccc(OCc4ccccc4)cc3)s2)cc1 | 5 | 5 | 1 | -9 | -15 | -5
CC1SC(=S)N(c2ccc(N(C)C)cc2)C1=O (stereo not given) | 5 | 29* | 1 | 1 | -4 | 10
CCOC(=O)NN=C(c1ccccc1)C1CCCCC1 | 2 | . | . | . | . | .
COc1ccc(CCNC(=O)c2ccc(COc3ccccc3OC)o2)cc1 | -1 | 3 | -3 | -3 | 2 | 4
COC(=O)c1ccc(OCC(=O)c2ccc(O)cc2O)cc1 | 8 | 6 | 9 | -5 | 6 | 10
CCOCC(O)CSCc1ccc(Cl)cc1 (stereo not given) | 3 | 2 | 26* | 1 | 3 | -1
O=c1cc(-c2ccccc2)oc2ccc(Cl)cc12 | . | . | 1 | 14* | 5 | 6
COc1ccc(OC)c(/C=N\NC(=O)c2cc3c(ccc4ccccc43)o2)c1 | . | 3 | -5 | 22* | -22 | -15
CC(=N/N=C1/NC(=O)C(CC(=O)Nc2ccc(C)c(Cl)c2)S1)C(C)C (stereo not given) | 3 | . | . | . | . | .
O=C(Nc1ccc2ccccc2c1)c1cccc(F)c1 | -5 | 1 | 3 | 20* | 0 | 4
CC(=O)Nc1cccc(-c2nnc(-c3ccc(C)cc3)o2)c1 | -130 | . | -1 | 1 | 4 | 3
Cc1ccc(OCC(=O)NN=C/C=C/c2ccco2)cc1 | 4 | . | . | . | . | .
O=C(NN=Cc1cn(-c2ccccc2)nc1-c1ccccc1)c1ccc(Br)o1 | -5 | . | . | . | . | .
CC(CCc1ccc2c(c1)OCO2)=N/N=C1/NC(=O)CC(C(=O)Nc2ccccc2F)S1 (stereo not given) | 4 | . | . | . | . | .
COc1ccc(C=NNC(=O)c2ccc(CN3C(=O)c4cccc5cccc3c45)cc2)cc1O | -55 | . | . | . | . | .
Cc1nc(N=C(N)NC(=O)N2c3ccccc3Sc3ccccc32)nc2ccccc12 | -1 | . | . | . | . | .
Cc1cccn2c(=O)c3cc(C#N)c(=N)n(Cc4cccnc4)c3nc12 | -7 | . | 0 | -1 | 0 | 6
C/C(=N\OC(=O)c1ccc(OC(C)C)cc1)c1ccc(C)c(C)c1 | . | 28* | 0 | 5 | 23 | 4
O=C(NCc1ccc2c(c1)OCO2)c1ccc(COc2cc(Cl)ccc2Cl)o1 | 4 | 2 | -5 | -8 | -7 | -4
CCCCCCC[C@@H](C/C=C/CCC(=O)N(C)C/C(=C/Cl)C/C(=C\C(=O)N1CC(OC)=CC1=O)OC)OC | 6 | 28* | 3 | -6 | 8 | 7
CC(C)c1ccc(C(C)NCCS(=O)(=O)c2ccc(Br)cc2)cc1 (stereo not given) | 2 | 2 | 26* | -2 | -5 | -5
COc1ccc(C(=O)NCCc2c[nH]c3ccccc23)cc1OC | . | -2 | 2 | 7 | -7 | 5
O=S(=O)(c1ccc(NC(=S)Nc2ccccc2)cc1)N1CCOCC1 | 1 | -3 | -4 | 3 | -7 | -2
O=C1OC(c2ccc(O)cc2)(c2ccc(O)cc2)c2ccccc21 | 0 | -1 | 7 | -19 | -6 | 1
COC(=O)C(Cc1ccc(OC(=O)c2ccc(C)cc2)cc1)N1Cc2ccccc2C1=O (stereo not given) | 2 | 6 | -2 | 14* | -4 | -4
